Source: ChEMBL document CHEMBL1687700, “Discovery of an Orally Efficacious Imidazo[5,1-f][1,2,4]triazine Dual Inhibitor of IGF-1R and IR” (ACS Med Chem Lett, 2010)
Calls of active or inactive are those of the source. The rule behind the calls is not given here.

Key:
[1] = Permeability of the compound by PAMPA assay at pH 5.0; type: ADME; settings: read-out: permeability
In short: (§1)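 Parallel artificial membrane permeability assay run at pH 5.0 and pH 7.4; permeability reported in nm/s.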

[2] = (§2) Oral bioavailability in CD-1 mouse at 25 mg/kg, po administered as single dose; type: ADME, organism-based; settings: CD-1, mouse, in vivo
[3] = Cmax in CD-1 mouse plasma at 25 mg/kg, po administered as single dose; type: ADME, organism-based; design: dose 25 mg/kg, route oral
[4] = Clearance in CD-1 mouse at 5 mg/kg, iv administered as single dose; type: ADME, organism-based; design: dose 5 mg/kg, route intravenous; settings: in vivo
[5] = Volume of distribution at steady state in CD-1 mouse at 5 mg/kg, iv administered as single dose; type: ADME, organism-based; design: dose 5 mg/kg, route intravenous; settings: in vivo, read-out: Vdss
[6] = Permeability of the compound by PAMPA assay at pH 7.4; type: ADME; settings: read-out: permeability; in short: as §1
[7] = Genotoxicity in Salmonella Typhimurium by Ames test in absence of S9 liver microsomes; type: toxicity, Microsome; settings: salmonella enterica subsp. enterica serovar typhimurium
[8] = biological target: Insulin-like growth factor 1 receptor (Homo sapiens, UniProt P08069); experiment: Inhibition of auto-phosphorylation of human IGF1R expressed in mouse NIH-3T3 cells after 2 hrs by luminometry; type: cell-based, NIH3T3
[9] = test system: Mus musculus; experiment: as §2; type: ADME, organism-based; settings: mouse, in vivo
[10] = AUC in Sprague-Dawley rat at 25 mg/kg, po administered as single dose; type: ADME, organism-based; design: dose 25 mg/kg, route oral; settings: plasma
In short: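 Single oral dose of 25 mg/kg, given as the free base in 50:50 PEG-400:25 mM tartaric acid, to female rats. Plasma AUC (ng h/mL) is reported as the median. Clearance parameters come from a separate 5 mg/kg iv dose.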

[11] = biological target: Insulin receptor (Homo sapiens, UniProt P06213); experiment: Inhibition of auto-phosphorylation of human IR expressed in human HepG2 cells after 2 hrs by luminometry; type: cell-based
[12] = Antiproliferative activity against human GEO cells expressing IGF-1R assessed as intracellular ATP content after 3 days by Cell Titre-Glo luminescent assay; type: functional, cell-based; settings: 72 h
[13] = biological target: T1, Cytochrome P450 1A2 (Homo sapiens, UniProt P05177); experiment: Inhibition of CYP1A2; type: ADME
T1 sequence (P05177 whole entry): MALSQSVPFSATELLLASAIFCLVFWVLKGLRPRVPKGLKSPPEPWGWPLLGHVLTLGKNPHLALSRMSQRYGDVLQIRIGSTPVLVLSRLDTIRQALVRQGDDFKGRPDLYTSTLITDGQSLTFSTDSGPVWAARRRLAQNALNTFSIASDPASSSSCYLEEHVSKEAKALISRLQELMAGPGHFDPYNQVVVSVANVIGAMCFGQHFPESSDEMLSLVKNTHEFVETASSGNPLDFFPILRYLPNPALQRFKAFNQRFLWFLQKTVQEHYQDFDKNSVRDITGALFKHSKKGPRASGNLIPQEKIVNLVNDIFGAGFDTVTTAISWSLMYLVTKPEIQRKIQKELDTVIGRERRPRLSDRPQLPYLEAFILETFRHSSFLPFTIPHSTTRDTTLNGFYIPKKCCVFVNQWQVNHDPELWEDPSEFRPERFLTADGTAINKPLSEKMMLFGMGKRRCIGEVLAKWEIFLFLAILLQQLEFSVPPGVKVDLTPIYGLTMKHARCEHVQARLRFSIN

[14] = biological target: Cytochrome P450 3A4 (Homo sapiens, UniProt P08684); experiment: Inhibition of CYP3A4; type: ADME
[15] = Extraction ratio of hepatic clearance to hepatic blood flow in human microsomes; type: ADME, Microsome; settings: liver microsomes
[16] = Genotoxicity in Salmonella Typhimurium by Ames test in presence of S9 liver microsomes; type: toxicity, Microsome; settings: salmonella enterica subsp. enterica serovar typhimurium
[17] = Clearance in Sprague-Dawley rat at 5 mg/kg, iv administered as single dose; type: ADME, organism-based; design: dose 5 mg/kg, route intravenous; settings: in vivo
In short: (§3)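 Single 5 mg/kg iv dose used to derive clearance and Vss; median values reported per species (female rat, male rhesus monkey).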

[18] = Cmax in Sprague-Dawley rat at 25 mg/kg, po administered as single dose; type: ADME, organism-based; design: dose 25 mg/kg, route oral; settings: in vivo
[19] = Volume of distribution at steady state in Sprague-Dawley rat at 5 mg/kg, iv administered as single dose; type: ADME, organism-based; design: dose 5 mg/kg, route intravenous; settings: in vivo, read-out: Vdss; in short: as §3
[20] = biological target: Cytochrome P450 2D6 (Homo sapiens, UniProt P10635); experiment: Inhibition of CYP2D6; type: ADME
[21] = species: Rattus norvegicus; experiment: Toxicity in rat after 14 days; type: organism-based; settings: in vivo, 336 h
[22] = Extraction ratio of hepatic clearance to hepatic blood flow in mouse microsomes; type: ADME, Microsome; settings: liver microsomes
[23] = Antiproliferative activity against human GEO cells expressing IR assessed as intracellular ATP content after 3 days by Cell Titre-Glo luminescent assay; type: functional, cell-based; settings: 72 h
[24] = Oral bioavailability in Sprague-Dawley rat at 25 mg/kg administered as single dose; type: ADME, organism-based; settings: in vivo
[25] = biological target: RAC-alpha serine/threonine-protein kinase (Homo sapiens) (UniProt P31749); experiment: Inhibition of AKT phosphorylation in human GEO cells; type: cell-based
[26] = test system: Mus musculus; experiment: Increase in blood glucose level in CD-1 nu/nu mouse at 10 mg/kg, po upto 8 hrs; type: functional, organism-based; design: dose 10 mg/kg
In short: (§4)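 Blood glucose measured in GEO xenograft mice after the last dose of a 14-day oral dosing study, over a time course to 24 h.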

[27] = test system: Mus musculus; experiment: Inhibition of human IGF1R phosphorylation in human GEO cells xenografted in CD-1 nu/nu mouse assessed as sustained inhibition measured 24 hrs post last dose at 20 mg/kg, po qd administered for 14 days
[28] = test system: Mus musculus; experiment: Increase in blood glucose level in CD-1 nu/nu mouse at 10 mg/kg, po after 24 hrs; type: functional, organism-based; design: dose 10 mg/kg; in short: as §4

Cytochrome P450 2D6, sequence (P10635 whole entry): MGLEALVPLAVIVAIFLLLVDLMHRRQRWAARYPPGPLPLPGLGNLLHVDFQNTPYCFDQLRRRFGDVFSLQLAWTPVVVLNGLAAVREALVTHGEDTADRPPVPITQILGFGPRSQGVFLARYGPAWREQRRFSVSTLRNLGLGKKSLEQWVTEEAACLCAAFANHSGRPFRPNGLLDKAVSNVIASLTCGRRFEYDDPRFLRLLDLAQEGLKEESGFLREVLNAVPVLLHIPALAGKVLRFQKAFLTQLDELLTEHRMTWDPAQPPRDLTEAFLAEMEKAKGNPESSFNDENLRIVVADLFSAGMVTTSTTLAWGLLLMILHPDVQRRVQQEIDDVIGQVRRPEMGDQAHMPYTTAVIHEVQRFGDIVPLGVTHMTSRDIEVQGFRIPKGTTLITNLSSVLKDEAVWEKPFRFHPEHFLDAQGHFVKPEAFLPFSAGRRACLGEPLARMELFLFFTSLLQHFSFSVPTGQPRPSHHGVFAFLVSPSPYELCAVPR
Insulin-like growth factor 1 receptor, sequence (P08069 31-736 limits assumed): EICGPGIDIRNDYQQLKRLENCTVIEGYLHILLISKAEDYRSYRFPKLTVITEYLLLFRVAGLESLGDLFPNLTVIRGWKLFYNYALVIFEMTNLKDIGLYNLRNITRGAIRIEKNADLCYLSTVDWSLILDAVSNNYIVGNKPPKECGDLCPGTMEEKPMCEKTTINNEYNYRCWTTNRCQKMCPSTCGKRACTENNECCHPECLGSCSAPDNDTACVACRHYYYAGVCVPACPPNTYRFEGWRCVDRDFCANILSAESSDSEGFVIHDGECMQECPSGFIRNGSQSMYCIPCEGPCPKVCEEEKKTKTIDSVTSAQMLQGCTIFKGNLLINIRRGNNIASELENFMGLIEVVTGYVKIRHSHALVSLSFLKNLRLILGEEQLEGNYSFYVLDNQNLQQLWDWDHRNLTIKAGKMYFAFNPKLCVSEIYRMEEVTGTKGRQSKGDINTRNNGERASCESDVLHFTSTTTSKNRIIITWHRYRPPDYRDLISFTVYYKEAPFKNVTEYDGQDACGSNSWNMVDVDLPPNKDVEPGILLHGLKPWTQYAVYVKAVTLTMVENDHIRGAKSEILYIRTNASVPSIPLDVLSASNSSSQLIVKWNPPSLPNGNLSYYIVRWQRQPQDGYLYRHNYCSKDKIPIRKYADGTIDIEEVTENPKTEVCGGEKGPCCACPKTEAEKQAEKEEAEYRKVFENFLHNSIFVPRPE
Insulin-like growth factor 1 receptor, sequence (P08069 741-1367 limits assumed): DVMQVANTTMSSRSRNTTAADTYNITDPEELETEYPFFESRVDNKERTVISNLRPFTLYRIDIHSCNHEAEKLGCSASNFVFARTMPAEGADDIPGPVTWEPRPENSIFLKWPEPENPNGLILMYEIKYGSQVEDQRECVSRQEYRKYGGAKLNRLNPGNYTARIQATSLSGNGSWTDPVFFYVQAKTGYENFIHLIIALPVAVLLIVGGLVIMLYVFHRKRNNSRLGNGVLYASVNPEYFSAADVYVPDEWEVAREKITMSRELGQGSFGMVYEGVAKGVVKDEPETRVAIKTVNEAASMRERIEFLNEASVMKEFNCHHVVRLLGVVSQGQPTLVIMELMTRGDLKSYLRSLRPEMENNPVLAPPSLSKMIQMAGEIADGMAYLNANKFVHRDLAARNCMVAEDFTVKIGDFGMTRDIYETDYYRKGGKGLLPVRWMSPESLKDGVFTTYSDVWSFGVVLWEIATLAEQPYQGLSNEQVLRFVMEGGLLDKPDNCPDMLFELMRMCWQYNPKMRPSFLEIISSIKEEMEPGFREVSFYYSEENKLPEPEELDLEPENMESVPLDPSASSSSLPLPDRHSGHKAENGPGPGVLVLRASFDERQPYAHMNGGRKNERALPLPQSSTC
Insulin receptor, sequence (P06213 28-758 limits assumed): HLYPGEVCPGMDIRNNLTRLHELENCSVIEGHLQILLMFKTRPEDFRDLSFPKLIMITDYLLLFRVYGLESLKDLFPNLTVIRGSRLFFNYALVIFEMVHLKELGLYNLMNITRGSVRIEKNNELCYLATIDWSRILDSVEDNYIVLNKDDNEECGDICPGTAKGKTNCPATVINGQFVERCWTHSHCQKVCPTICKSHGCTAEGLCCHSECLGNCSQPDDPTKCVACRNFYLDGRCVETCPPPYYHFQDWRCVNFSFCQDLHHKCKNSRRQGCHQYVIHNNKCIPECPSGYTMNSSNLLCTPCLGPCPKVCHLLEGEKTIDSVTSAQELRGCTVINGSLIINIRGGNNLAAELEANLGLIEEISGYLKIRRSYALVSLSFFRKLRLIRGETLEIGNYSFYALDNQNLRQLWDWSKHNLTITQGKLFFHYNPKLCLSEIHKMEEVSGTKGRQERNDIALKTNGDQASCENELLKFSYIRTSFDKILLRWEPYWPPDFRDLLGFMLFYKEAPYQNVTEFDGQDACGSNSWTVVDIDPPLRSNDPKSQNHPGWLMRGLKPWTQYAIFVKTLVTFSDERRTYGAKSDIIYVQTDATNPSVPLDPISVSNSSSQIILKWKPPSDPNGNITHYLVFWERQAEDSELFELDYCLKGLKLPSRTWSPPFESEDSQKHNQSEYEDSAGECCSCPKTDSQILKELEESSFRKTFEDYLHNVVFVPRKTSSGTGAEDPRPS
Insulin receptor, sequence (P06213 763-1382 limits assumed): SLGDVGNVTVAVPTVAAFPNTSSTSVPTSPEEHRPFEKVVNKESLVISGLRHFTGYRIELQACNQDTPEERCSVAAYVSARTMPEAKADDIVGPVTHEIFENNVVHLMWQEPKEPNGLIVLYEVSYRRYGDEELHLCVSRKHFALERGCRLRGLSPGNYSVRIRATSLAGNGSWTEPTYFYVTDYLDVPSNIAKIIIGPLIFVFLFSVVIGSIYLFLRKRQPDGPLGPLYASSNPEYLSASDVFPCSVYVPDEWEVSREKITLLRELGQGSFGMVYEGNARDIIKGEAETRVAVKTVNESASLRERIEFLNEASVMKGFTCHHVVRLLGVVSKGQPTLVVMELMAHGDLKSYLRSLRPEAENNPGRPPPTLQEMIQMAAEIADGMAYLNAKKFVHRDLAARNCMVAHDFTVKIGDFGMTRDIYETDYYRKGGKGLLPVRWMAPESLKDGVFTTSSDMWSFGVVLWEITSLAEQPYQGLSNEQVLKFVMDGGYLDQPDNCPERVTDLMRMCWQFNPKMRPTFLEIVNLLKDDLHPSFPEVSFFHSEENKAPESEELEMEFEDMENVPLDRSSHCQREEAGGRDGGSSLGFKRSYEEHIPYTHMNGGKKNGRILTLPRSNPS
RAC-alpha serine/threonine-protein kinase (Homo sapiens), sequence (P31749 whole entry): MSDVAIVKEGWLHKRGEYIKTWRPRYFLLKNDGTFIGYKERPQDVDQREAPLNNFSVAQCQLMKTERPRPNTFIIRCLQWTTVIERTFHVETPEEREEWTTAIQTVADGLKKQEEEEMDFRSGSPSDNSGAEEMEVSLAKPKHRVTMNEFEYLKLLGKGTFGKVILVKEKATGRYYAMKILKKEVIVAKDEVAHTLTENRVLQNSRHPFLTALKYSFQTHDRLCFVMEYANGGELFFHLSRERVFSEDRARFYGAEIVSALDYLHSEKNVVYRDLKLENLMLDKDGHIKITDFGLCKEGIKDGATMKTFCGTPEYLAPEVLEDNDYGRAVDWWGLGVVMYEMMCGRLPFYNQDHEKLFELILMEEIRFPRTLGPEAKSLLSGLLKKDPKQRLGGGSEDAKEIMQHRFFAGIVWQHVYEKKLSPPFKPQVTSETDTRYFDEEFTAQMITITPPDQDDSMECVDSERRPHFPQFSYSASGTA
Cytochrome P450 3A4, sequence (P08684 whole entry): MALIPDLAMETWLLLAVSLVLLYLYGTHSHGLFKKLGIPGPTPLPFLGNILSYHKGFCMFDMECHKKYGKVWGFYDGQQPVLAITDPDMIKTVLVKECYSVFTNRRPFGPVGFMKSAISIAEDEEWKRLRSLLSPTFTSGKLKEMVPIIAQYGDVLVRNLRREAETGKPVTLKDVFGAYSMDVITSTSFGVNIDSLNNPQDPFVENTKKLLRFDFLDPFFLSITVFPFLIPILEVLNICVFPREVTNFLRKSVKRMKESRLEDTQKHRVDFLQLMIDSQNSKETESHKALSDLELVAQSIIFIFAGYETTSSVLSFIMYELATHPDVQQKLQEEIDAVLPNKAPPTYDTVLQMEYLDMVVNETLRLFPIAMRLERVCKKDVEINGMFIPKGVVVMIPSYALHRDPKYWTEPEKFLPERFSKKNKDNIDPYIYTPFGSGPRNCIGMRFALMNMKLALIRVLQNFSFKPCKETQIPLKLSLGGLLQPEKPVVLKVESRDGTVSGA

Nc1ncnn2c1c(-c1ccc3ccc(-c4ccccc4)nc3c1F)nc2[C@H]1C[C@@H](N2CCN(C=O)CC2)C1
Papp [1]: 20.4 ×10⁻⁶ cm/s | bioavailability [2]: 18% | Cmax [3]: 3.1 µM | clearance [4]: 7 mL/min/kg | Vd [5]: 1.2 L/kg | Papp [6]: 105 ×10⁻⁶ cm/s

C[C@]1(O)C[C@@H](c2nc(-c3ccc4ccc(-c5ccccc5)nc4c3F)c3c(N)ncnn32)C1 [listing 1 of 2 here]
Activity [7]: Non-toxic | IC50 [8]: 17 nM | Papp [1]: 109 ×10⁻⁶ cm/s | F [9]: 162% | AUC [10]: 62400 ng·h/mL | IC50 [11]: 76 nM | EC50 [12]: 130 nM | IC50 [13]: > 25000 nM | IC50 [14]: > 25000 nM | hepatic extraction ratio [15]: 0.55 | Activity [16]: Non-toxic | clearance [17]: 4 mL/min/kg | Cmax [18]: 11.3 µM | Vd [19]: 0.97 L/kg | Cmax [3]: 20.5 µM | clearance [4]: 4 mL/min/kg | IC50 [20]: > 25000 nM | Activity [21]: Non-toxic | hepatic extraction ratio [22]: 0.43 | Vd [5]: 1 L/kg | Papp [6]: 110 ×10⁻⁶ cm/s | EC50 [23]: 130 nM | bioavailability [24]: 64%

C[C@]1(O)C[C@@H](c2nc(-c3ccc4ccc(-c5ccccc5)nc4c3F)c3c(N)ncnn32)C1 [listing 2 of 2 here]
inhibition [25]: Active | Activity [26]: Active | inhibition [27]: Active | Activity [28]: inactive
